Measured values: ChEMBL document CHEMBL3045170, “Synthesis and biological activity of organotin 4-methyl-1,2,3-thiadiazole-5-carboxylates and benzo[1,2,3]thiadiazole-7-carboxylates” (J Agric Food Chem, 2010)

Assays:
Format in all cases: functional
Conditions in all cases: for inhibition of growth at 50 µg/mL: 48 h, read-out: GI
Botrytis cinerea = assay: Fungicidal activity against Botryotinia fuckeliana assessed as growth inhibition at 50 ug/ml after 2 days
Summary of the method: (§1)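 Poisoned-plate mycelial growth assay. The test sample was mixed into molten potato dextrose agar in a Petri dish before it set. Fungus was inoculated and incubated at 24-26 °C. Colony spread diameter was measured after 2 days, and percent growth inhibition was calculated relative to the corresponding control plate.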

Fusarium graminearum = assay: Fungicidal activity against Fusarium graminearum assessed as growth inhibition at 50 ug/ml after 2 days
Summary of the method: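 Mycelial growth test on potato dextrose agar (9 mL) in Petri dishes, with the plate mixed thoroughly before setting. Gibberella zeae inoculated and cultured at 24-26 °C. Colony spread diameter measured after 2 days, and growth inhibition calculated relative to the corresponding control.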

[1] = test system: Botryosphaeria berengeriana; assay: Fungicidal activity against Botryosphaeria berengeriana assessed as growth inhibition at 50 ug/ml after 2 days; summary of the method: as §1
Mycosphaerella arachidis = assay: Fungicidal activity against Mycosphaerella arachidis assessed as growth inhibition at 50 ug/ml after 2 days; summary of the method: as §1
Alternaria solani = assay: Fungicidal activity against Alternaria solani assessed as growth inhibition at 50 ug/ml after 2 days; summary of the method: as §1

Molecule	growth inhibition (GI) (Botrytis cinerea) [%]	growth inhibition (GI) (Fusarium graminearum) [%]	growth inhibition (GI) [1] [%]	growth inhibition (GI) (Mycosphaerella arachidis) [%]	growth inhibition (GI) (Alternaria solani) [%]	inhibition of growth at 50 µg/mL (Botrytis cinerea) [%]	inhibition of growth at 50 µg/mL (Fusarium graminearum) [%]	inhibition of growth at 50 µg/mL [1] [%]	inhibition of growth at 50 µg/mL (Mycosphaerella arachidis) [%]	inhibition of growth at 50 µg/mL (Alternaria solani) [%]
tributylstannyl benzo[d][1,2,3]thiadiazole-7-carboxylate	98.2	92.9	97.2	97.4	92.5	–	–	–	–	–
dibutylstannanediyl dibenzo[d][1,2,3]thiadiazole-7-carboxylate	29.7	58.3	27.3	23.1	19.8	–	–	–	–	–
diethylstannanediyl dibenzo[d][1,2,3]thiadiazole-7-carboxylate	43.2	50	36.7	20.5	32.3	–	–	–	–	–
triphenylstannyl benzo[d][1,2,3]thiadiazole-7-carboxylate	91.9	54.8	97.2	71.8	92.5	–	–	–	–	–
O=C(O)c1cccc2nnsc12 [1,2,3-benzothia-diazole-7-carboxylic acid]	–	–	–	–	–	72.1	60.7	40.5	30.8	42.4
triethylstannyl benzo[d][1,2,3]thiadiazole-7-carboxylate	100	100	100	100	100	–	–	–	–	–
CCCC1COC(Cn2cncn2)(c2ccc(Cl)cc2Cl)O1 (stereo not given) [PROPICONAZOLE]	–	–	–	–	–	100	100	100	100	89.2
tricyclohexylstannyl benzo[d][1,2,3]thiadiazole-7-carboxylate	94.1	50	92.5	76.7	50	–	–	–	–	–
